In paper PMC9529790 (Nature chemical biology, 2022):

Tests used:
[1] = test system: parental and 5-FU-resistant SW480 cell lines; experiment: Spheroid growth of parental and 5-FU-resistant SW480 lines; assay type: cell-based, human; conditions: spheroids
Method in brief: (§1)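 SW480 cells were seeded on solidified Matrigel in RPMI-1640 spheroid medium containing 20 ng/mL EGF, 20 ng/mL FGF, heparin, N-2 supplement and penicillin/streptomycin. Seeding was 1,000 cells/well (96-well) or 5,000 cells/well (24-well). Test compound was added in medium and cultures were grown 7 days at 37 °C with 5% CO2. Spheroids were imaged by phase contrast (some stained with crystal violet), and small objects excluded before area analysis.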

ALDH1B1 = target: T1, ALDH1B1 (Homo sapiens, UniProt P30837); experiment: ALDEFLUOR assay, ALDH1B1 transiently expressed in ALDH1A3-/- A375 cells; assay type: cell-based; conditions: flow cytometry
T1 sequence (P30837 18-517): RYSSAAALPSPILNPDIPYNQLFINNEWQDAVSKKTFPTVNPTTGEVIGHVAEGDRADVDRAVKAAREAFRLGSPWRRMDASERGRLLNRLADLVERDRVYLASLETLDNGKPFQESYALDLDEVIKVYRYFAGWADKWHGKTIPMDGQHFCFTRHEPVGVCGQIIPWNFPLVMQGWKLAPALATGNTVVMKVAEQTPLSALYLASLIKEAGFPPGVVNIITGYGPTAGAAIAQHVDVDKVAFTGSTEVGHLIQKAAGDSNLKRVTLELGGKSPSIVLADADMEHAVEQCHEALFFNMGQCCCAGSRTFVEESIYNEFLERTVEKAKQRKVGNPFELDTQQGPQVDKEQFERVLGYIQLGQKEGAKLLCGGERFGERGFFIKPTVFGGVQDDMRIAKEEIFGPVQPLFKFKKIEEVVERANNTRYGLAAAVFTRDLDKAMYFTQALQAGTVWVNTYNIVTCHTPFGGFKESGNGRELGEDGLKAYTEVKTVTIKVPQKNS
Method in brief: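 ALDH1A3-knockout A375 cells were grown 24 h, then transfected with empty pCMV6, pCMV6-GFP (to estimate transfection efficiency) or pCMV6-ALDH1B1. Medium was changed at 24 h and cells grown another 24 h. Trypsinized cells in ALDEFLUOR buffer were exposed to test compound for 15 min at 37 °C with 5% CO2, then to ALDEFLUOR reagent for 30 min. Live single cells (DAPI gating) were analysed by flow cytometry; read-out is % of cells outside the negative-control gate (ALDEFLUOR vs SSC-A).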

[2] = target: T2, endogenous ALDH1B1 in live SW480 cells (Homo sapiens, UniProt P30837); experiment: Cellular thermal shift assay; assay type: binding; conditions: 10 µM, 1 hour
T2 sequence (P30837 18-517): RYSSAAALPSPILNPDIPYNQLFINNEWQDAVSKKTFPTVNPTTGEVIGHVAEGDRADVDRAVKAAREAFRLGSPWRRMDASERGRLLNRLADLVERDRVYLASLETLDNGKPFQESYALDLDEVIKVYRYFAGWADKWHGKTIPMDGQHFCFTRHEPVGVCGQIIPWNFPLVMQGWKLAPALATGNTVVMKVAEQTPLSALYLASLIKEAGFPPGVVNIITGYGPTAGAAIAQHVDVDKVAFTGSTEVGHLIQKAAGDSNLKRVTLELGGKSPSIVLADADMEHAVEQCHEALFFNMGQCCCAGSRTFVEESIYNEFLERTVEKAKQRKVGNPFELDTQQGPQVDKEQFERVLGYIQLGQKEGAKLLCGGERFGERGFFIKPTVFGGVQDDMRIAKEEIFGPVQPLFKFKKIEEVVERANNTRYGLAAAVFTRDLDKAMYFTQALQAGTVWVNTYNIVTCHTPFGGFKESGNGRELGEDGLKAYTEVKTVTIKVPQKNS
Method in brief: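 SW480 cells were grown in 15-cm dishes, trypsinized at about 80% confluence, and kept live in the incubator for 1 h. Cells were then pelleted at 480 x g for 5 min, washed with PBS and resuspended in PBS with protease inhibitors. Total protein per lane was checked on stain-free gels alongside immunoblotting of ALDH1B1.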

[3] = test system: colorectal tumor PDO lines; experiment: Patient-derived organoid viability; assay type: cell-based, human; conditions: seven days treatment; CTO1-CTO4
Method in brief: (§2)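 Organoids (wild-type colon or colorectal tumour) were dissociated with TrypLE plus 10 µM Y-27632. They were plated as 10-µL BME-2 domes at 1,000 cells/µL in WENR medium with 10 µM Y-27632 and 2.5 µM CHIR99021, and grown 3–5 days. Test compound at varying concentrations in WENR was then given for 7 days. Viability was read as resazurin metabolism with 10% Alamar Blue: 4 h for tumour PDOs, 6 h for wild-type PDOs, at 37 °C in the dark.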

[4] = test system: ALDH1B1 variants (E124G/N457G and V173I/N457G); experiment: Inhibitor resistance of ALDH1B1 mutants; assay type: biochemical, human
Method in brief: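 A375 ALDH1A3-knockout cells were transfected (3:1 DNA:FuGENE HD) with wild-type or mutant pCMV6-ALDH1B1 and grown 48 h. Cells in ALDEFLUOR buffer received ALDEFLUOR reagent. Within 10 s, aliquots were moved to tubes holding DMSO, DEAB (1.5 mM stock in EtOH) or test compound (100 µM or 10 µM stocks in DMSO). Tubes were incubated 30 min at 37 °C, cells pelleted, and analysed by flow cytometry.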

SW480 cells = experiment: Thermal proteome profiling; assay type: binding, human; conditions: 2 µM, 1 hour; cutoffs ΔTm ≥ 1.5 °C and P < 0.05
wild-type colon PDOs = experiment: Patient-derived organoid viability; assay type: cell-based, human; conditions: seven days treatment; compared with tumor PDOs
Method in brief: as §2

[5] = test system: E124G/N457G mutant-expressing cells; assay type: cell-based, human
Method in brief: as §1

[6] = target: T3, ALDH1B1 (aldehyde dehydrogenase 1B1), human recombinant, mitochondria-targeting sequence removed (human), P30837; experiment: crystal structure; conditions: remark: other sources report otherwise
T3 chain: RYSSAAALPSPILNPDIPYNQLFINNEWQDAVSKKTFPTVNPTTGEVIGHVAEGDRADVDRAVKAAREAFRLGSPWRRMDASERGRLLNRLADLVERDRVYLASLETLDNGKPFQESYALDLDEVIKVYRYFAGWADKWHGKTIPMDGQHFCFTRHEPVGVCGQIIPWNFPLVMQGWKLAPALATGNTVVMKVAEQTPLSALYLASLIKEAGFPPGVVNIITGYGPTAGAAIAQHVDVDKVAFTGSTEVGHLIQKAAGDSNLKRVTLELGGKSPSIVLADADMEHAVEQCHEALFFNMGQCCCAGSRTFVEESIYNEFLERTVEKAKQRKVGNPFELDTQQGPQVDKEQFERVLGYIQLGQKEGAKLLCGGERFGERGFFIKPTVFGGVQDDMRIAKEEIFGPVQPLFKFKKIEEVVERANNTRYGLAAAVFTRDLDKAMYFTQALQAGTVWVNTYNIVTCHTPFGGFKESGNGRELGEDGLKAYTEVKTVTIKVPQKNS

Molecule: O=c1[nH]cc(F)c(=O)[nH]1 [5-FU]
- loss of sensitivity of 5-FU-resistant SW480 line versus parental line [1]: approximately 20 fold

Molecule: CCN(CC)c1ccc(C=O)cc1 [DEAB, N,N-diethylaminobenzaldehyde]
- cellular ALDH1B1 activity (ALDEFLUOR signal) (ALDH1B1): abrogated

Molecule: COc1cc(Cl)ccc1C1=CN(c2ccc(-c3ccccc3OC)cc2)C2=NCCCN12.O=CO [IGUANA-1]
- thermal stabilization of ALDH1B1 [2]: stabilizes endogenous ALDH1B1
- growth of colorectal adenocarcinoma PDOs [3]: inhibit the growth of each line
- inhibitor sensitivity of ALDH1B1 variants [4]: markedly reduced inhibitor sensitivity
- inhibitor-dependent change in thermal stability (ΔTm), proteome-wide (SW480 cells): largest inhibitor-dependent increase in thermal stability
- sensitivity of wild-type colon PDOs (wild-type colon PDOs): less sensitive
- resistance of mutant-expressing spheroid cultures versus wild-type ALDH1B1 [5]: more resistant

B1: ALDH1B1 (aldehyde dehydrogenase 1B1), human recombinant, mitochondria-targeting sequence removed, P30837 18-517 (enzyme)
chain: RYSSAAALPSPILNPDIPYNQLFINNEWQDAVSKKTFPTVNPTTGEVIGHVAEGDRADVDRAVKAAREAFRLGSPWRRMDASERGRLLNRLADLVERDRVYLASLETLDNGKPFQESYALDLDEVIKVYRYFAGWADKWHGKTIPMDGQHFCFTRHEPVGVCGQIIPWNFPLVMQGWKLAPALATGNTVVMKVAEQTPLSALYLASLIKEAGFPPGVVNIITGYGPTAGAAIAQHVDVDKVAFTGSTEVGHLIQKAAGDSNLKRVTLELGGKSPSIVLADADMEHAVEQCHEALFFNMGQCCCAGSRTFVEESIYNEFLERTVEKAKQRKVGNPFELDTQQGPQVDKEQFERVLGYIQLGQKEGAKLLCGGERFGERGFFIKPTVFGGVQDDMRIAKEEIFGPVQPLFKFKKIEEVVERANNTRYGLAAAVFTRDLDKAMYFTQALQAGTVWVNTYNIVTCHTPFGGFKESGNGRELGEDGLKAYTEVKTVTIKVPQKNS
- stoichiometry N [6]: 4
